ChEMBL document CHEMBL4831539, “Withanolide-Type Steroids from Physalis nicandroides Inhibit HIV Transcription” (J Nat Prod, 2021)

Key:
[1] = tested on: Human immunodeficiency virus; test: Antiviral activity against VSV envelope pseudotyped HIV infected in MT2 cells assessed as luminescence measured after 48 hrs by viral entry evaluation assay; assay type: functional, organism-based; conditions: Human immunodeficiency virus 1, MT2, 48 h
Summary of the method: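 VSV-G pseudotyped HIV came from 293T cotransfection (calcium phosphate) of envelope-deleted pNL4.3-Luc-RE plus pcDNA3-VSV. MT-2 cells were infected at 100 000 RLUs or 20 ng p24 per well, with base-2 dilutions up to 100 μM, for 48 h at 37 °C, 5% CO2. NL4.3-Ren infections ran in parallel, with an enfuvirtide reference. Luciferase RLUs were read and IC50 obtained by nonlinear regression.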

[2] = Antiviral activity against HIV1 pNL4.3-Luc infected in MT2 cells assessed as luciferase activity measured after 48 hrs by transfection assay; assay type: functional, cell-based; conditions: Human immunodeficiency virus 1, MT2, 48 h
Summary of the method: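 MT-2 cells were electroporated at 260 V, maximum resistance, with an HIV-1 whole-genome luciferase plasmid (pNL4.3-Luc). They were then treated with base-2 serial dilutions from 0.7 to 100 μM in complete RPMI at 37 °C for 48 h. PMA served as the transactivation reference. Cells were lysed and luciferase RLUs read. IC50 came from nonlinear dose–response regression.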

[3] = Selectivity index, ratio of CC50 for human MT2 cells to IC50 for antiviral activity against VSV envelope pseudotyped HIV infected in MT2 cells by viral entry evaluation assay; assay type: toxicity, cell-based; conditions: read-out: Selectivity Index
[4] = Selectivity index, ratio of CC50 for human MT2 cells to IC50 for antiviral activity against HIV1 pNL4.3-Luc infected in MT2 cells by transfection assay; assay type: toxicity, cell-based; conditions: read-out: Selectivity Index
[5] = Selectivity index, ratio of CC50 for human MT2 cells to IC50 for Anti-HIV activity against HIV; assay type: toxicity; conditions: read-out: Selectivity Index
Summary of the method: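 SI = CC50/IC50. […] CC50 came from mock-infected MT-2 cells under the same conditions, read by CellTiter Glo. Both are means of at least three independent experiments, fitted by nonlinear regression.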

CC(=O)O[C@H]1C=C([C@H](C)[C@H]2CC(C)=C(C)C(=O)O2)[C@@]2(C)CC[C@H]3[C@@H](C[C@@H](O)[C@]45C=C[C@H](OO4)C(=O)[C@]35C)[C@@]12O
IC50 [1]: 3200 nM | IC50 [2]: 1970 nM | selectivity ratio [3]: 1.64 | selectivity ratio [4]: 1.02

CC(=O)O[C@H]1C=C([C@H](C)[C@H]2CC(C)=C(C)C(=O)O2)[C@@]2(C)CC[C@H]3[C@@H](C[C@H]4O[C@]45CC=CC(=O)[C@]35C)[C@@]12O
selectivity ratio [5]: 10.6 | selectivity ratio [3]: 2.66

C=C1C(=O)O[C@@H]([C@@H](C)[C@]2(O)C[C@H](OC(C)=O)[C@]3(O)[C@@H]4C[C@H]5O[C@]56CC=CC(=O)[C@]6(C)[C@H]4CC[C@@]32C)C[C@@]1(C)O
selectivity ratio [5]: > 8

C=C1C(=O)O[C@@H]([C@@H](C)[C@]2(O)C[C@H](OC(C)=O)[C@]3(O)[C@@H]4C[C@H]5O[C@]56CC=CC(=O)[C@]6(C)[C@H]4CC[C@@]32C)C[C@]1(C)O
selectivity ratio [5]: > 5.3

C[C@H](Cn1cnc2c(N)ncnc21)OCP(=O)(O)O [TENOFOVIR ANHYDROUS]
selectivity ratio [5]: 333

enfuvirtide
IC50 [1]: > 1000 nM | IC50 [2]: 10 nM | selectivity ratio [3]: 66.7
